# Lipid droplet – hepatic lipid droplet formation modulation; AID 1656; inhibition, % at 6.5 µM; AML12 mouse hepatocytes, oleate lipid droplets, BODIPY imaging; 240,000 tested, 0.4% active;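 active = lipid droplet intensity inhibited by at least 50%, with more than 500 cells counted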
#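 material = mouse AML12 hepatocyte cell line, fixed after treatment | also added = 100 µM oleic acid challenge | doses = compound at 6.5 µM only | schedule = overnight exposure | technique = Image-based BODIPY and DAPI two-channel analysis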
# MPTP inh – inhibitors of mitochondrial permeability transition pore. isolated mouse mitochondria, Ca2+ swelling absorbance, 30 min. inhibition, % at 10 µM. 360,000 tested, 1.4% active;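 active = inhibition of 50% or more, scaled per plate between neutral and stimulator controls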;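 also: 0% = DMSO wells given calcium and 100% = 1 mM EGTA wells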
# ADAM10 inh – inhibitors of human ADAM10. inhibition, % at 7 µM. recombinant ADAM10, EDANS/DABCYL FRET peptide cleavage, 3 h. 370,000 tested, 0.62% active;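 active = inhibition above a per-campaign cutoff equal to the mean of compounds falling between control-based bounds plus 3 SD, cut at about 20% in these data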;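 also: 0% = DMSO wells while the 100% control is not disclosed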
# aDG glyco up – alpha-DG glycosylation activation; Pro5-aDG cells, alpha-DG glycosylation AlphaScreen (IIH6); 0% Pro5, 100% B10-LARGE cell signal; activation, % at 10 µM; 360,000 tested, 0.22% active; AID 624168;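 active = activation of at least 8% versus controls, or a plate z-score of at least 8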;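 also: Pro5 are CHO cells carrying HIG-tagged alpha-DG that lacks glycosylation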
# V-ATPase pH – alters yeast V-ATPase proton transport; S. cerevisiae, pHLuorin cytosolic pH fluorescence; response, % at 10 µM; 350,000 tested, 0.37% active; in the data active = response mostly above about 7.3%, no sharp cut-off; inactive = mostly below about 5.4%; also: actives read high
# ADAM17 inh – inhibitors of human ADAM17; P78536; recombinant ADAM17, EDANS/DABCYL FRET peptide cleavage; inhibition, % at 6.95 µM; 370,000 tested, 0.83% active;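 active = inhibition above the mean of compounds lying between control limits plus 3 SD, set per campaign, cut at about 8.5% in these data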;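 also: 0% = DMSO-only wells as the low control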
# Target sequence (P78536 215-824 limits assumed): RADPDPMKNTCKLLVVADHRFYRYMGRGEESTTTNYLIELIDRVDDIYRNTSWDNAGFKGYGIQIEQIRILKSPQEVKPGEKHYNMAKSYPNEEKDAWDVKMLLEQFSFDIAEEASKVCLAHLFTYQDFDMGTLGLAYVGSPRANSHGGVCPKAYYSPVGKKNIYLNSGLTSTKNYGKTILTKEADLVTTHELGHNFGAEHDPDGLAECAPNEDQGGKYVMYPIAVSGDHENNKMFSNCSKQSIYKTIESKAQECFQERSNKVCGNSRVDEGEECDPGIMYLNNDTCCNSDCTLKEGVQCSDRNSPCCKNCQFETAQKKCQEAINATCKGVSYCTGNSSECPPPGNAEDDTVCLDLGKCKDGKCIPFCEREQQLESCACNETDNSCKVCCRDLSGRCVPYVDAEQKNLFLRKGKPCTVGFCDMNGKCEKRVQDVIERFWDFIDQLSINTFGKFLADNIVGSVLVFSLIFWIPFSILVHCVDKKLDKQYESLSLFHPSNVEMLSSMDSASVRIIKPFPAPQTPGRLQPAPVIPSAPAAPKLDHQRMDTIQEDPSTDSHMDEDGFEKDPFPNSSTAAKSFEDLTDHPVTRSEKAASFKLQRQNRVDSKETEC
# ADAM10 ctr – ADAM10 inhibition, counter-screen for ADAM17 exosite hits; 2,900 tested, 47% active; AID 743256; inhibition, % at 6.95 µM; recombinant ADAM10, EDANS/DABCYL FRET peptide cleavage, 3 h; shares compounds with ADAM17 inh;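 active = mean inhibition over the triplicate runs exceeds the activity threshold set in the earlier primary screen, cut at about 20% in these data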;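 also: 0% = DMSO wells and 100% = marimastat wells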
# ADAM17 confirm – confirmation of inhibitors of human ADAM17. shares compounds with ADAM17 inh. recombinant ADAM17, EDANS/DABCYL QFRET peptide cleavage. inhibition, % at 6.95 µM. 2,900 tested, 65% active. AID 743257;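 active = mean inhibition across replicates above the hit cutoff set in the primary screen, cut at about 8.5% in these data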;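 also: 0% = DMSO wells and 100% = marimastat wells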
# Numbers without * were called inactive; i = inactive; . = no result shown. This is a sample that favours compounds with a hit; in the whole collection about 3.1% have one here.
SMILES,Lipid droplet,MPTP inh,ADAM10 inh,aDG glyco up,V-ATPase pH,ADAM17 inh,ADAM10 ctr,ADAM17 confirm
CC(=O)Nc1ccc(S(=O)(=O)NCCSCc2cccc(Cl)c2)cc1,-2.2,3.7,15.5,0.5,2.7,8.9*,6.5,4.6
CCCCC[C@@H](C)N1C[C@@H](COCc2ccccc2)Oc2cc(N3CCC[C@H]3CO)ccc2S1(=O)=O,.,1.0,17.6,0.1,.,9.9*,23.2*,15.2*
CC(=O)N1c2ccccc2C(=O)NCC1C(=O)NC(C)(C)C (stereo unspecified),.,.,-43.8,.,.,-13.9,.,.
COc1ccc(-c2cc(C(=O)N/N=C/C(C)=C\c3ccco3)[nH]n2)cc1,.,.,-10.3,.,.,-1.2,.,.
C=CCNC(=O)NCC1CCN(Cc2ccc(OC)cc2)CC1,.,.,2.0,.,.,1.7,.,.
C[C@H](CO)N1C[C@H](C)[C@@H](CN(C)S(=O)(=O)c2ccccc2)Oc2c(NC(=O)c3ccncc3)cccc2C1=O,.,-0.2,3.8,-0.1,-4.7,11.1*,2.3,6.5
Cc1cc(Cl)ccc1OCCCC(=O)N1CCN(S(=O)(=O)c2ccccc2)CC1,.,0.3,12.7,0.7,-0.4,9.9*,30.1*,15.8*
CCCn1c(CCNc2nc(-c3cccc(Br)c3)cs2)nc2ccccc21,.,1.1,11.5,0.0,-2.0,10.9*,17.3,11.1*
O=S(=O)(c1ccccc1C(F)(F)F)N1CCC(n2cnc3ccccc32)CC1,-6.1,1.8,3.9,0.3,.,-2.0,.,.
COc1ccc(Cn2cc(COC(=O)N3CCOCC3)nn2)cc1,.,.,-10.2,.,.,-12.3,.,.
COc1ccc(C2=NS(=O)(=O)N(C)C(C(=O)Nc3ccc(C)cc3)=C2)cc1,2.9,4.0,18.9,0.5,2.6,8.9*,19.3,13.5*
CCc1ccc(C(=O)NCc2ccc(Cl)cc2)cc1,-22.5,2.1,-2.7,0.2,-3.1,-2.9,.,.
Cc1ccccc1NC(=O)Nc1cc(-c2ccccc2)nn1C,3.3,5.1,-1.8,0.1,0.0,-1.0,.,.
O=C(NC1=NCCS1)c1cc(-c2cccc(Br)c2)nc2ccccc12,-0.9,0.4,15.3,0.1,-1.0,9.1*,14.5,9.3*
COc1cccc(NC(=O)COC(=O)C2CCN(S(=O)(=O)c3cccs3)CC2)c1,5.7,-0.7,6.5,-0.4,1.0,2.6,.,.
COc1cccc(/C=N/NC(=O)CN(CCc2ccccc2)S(=O)(=O)c2ccc(NC(C)=O)cc2)c1,-24.7,-4.6,4.1,-0.1,-1.4,10.8*,23.6*,14.3*
CC(C)(C)OC(=O)N(Cc1ccccc1)Cc1ccccc1OCc1ccc(NC(=O)C2CCC2)cc1,.,0.2,8.3,0.1,-0.1,13.1*,12.9,11.0*
CCOC(=O)[C@@H]1c2[nH]c3ccccc3c2C[C@@]2(C(=O)OC)C=CCN12,.,.,-46.8,.,.,-21.1,.,.
CC(C)(C)OC(=O)CNC(=O)c1[nH]cnc1C(=O)Nc1ccc(CNC(=O)OC(C)(C)C)cc1,-5.9,0.6,16.4,-0.6,2.7,11.8*,29.7*,16.1*
C[n+]1ccc2[nH]c3ccccc3c2c1,.,-0.5,-52.2,0.0,.,-12.8,.,.
COc1ccccc1OCC(=O)NNC(=O)C1CCN(c2ncnc3sc(C)c(C)c23)CC1,.,-1.4,6.9,-0.4,-4.6,1.7,.,.
Cc1ccc(S(=O)(=O)CNC(=S)c2ccc3ccccc3c2)cc1,10.8,2.1,14.9,-0.1,0.9,9.5*,65.1*,36.5*
O=[N+]([O-])c1ccc(Cl)c(C2Nc3cccc4cccc(c34)N2)c1,.,3.9,32.5*,-0.1,2.4,10.6*,16.8,10.2*
O=C(NCC(c1ccc(F)cc1)N1CCOCC1)c1ccc(Br)o1 (stereo unspecified),.,0.7,0.7,-0.1,-7.5,11.2*,18.8,11.2*
O=C1c2ccccc2C(=O)C12OC2c1ccc(Cl)cc1 (stereo unspecified),1.8,.,.,.,.,.,.,.
SMILES,Lipid droplet,MPTP inh,ADAM10 inh,aDG glyco up,V-ATPase pH,ADAM17 inh,ADAM10 ctr,ADAM17 confirm
CCOC(=O)[C@]12CCCC3=C1N(CCC3)C(=O)[C@@H](CC(=O)NCCCN1CCCC1=O)C2,.,.,2.4,.,.,0.4,.,.
O=C(NCC(c1ccccc1)c1ccccc1)[C@H](Cc1c[nH]c2ccccc12)NC1(C(=O)NC2CCCCC2)CCCCCC1,.,.,-7.6,.,.,-4.7,.,.
COc1ccc(Nc2ccc([N+](=O)[O-])cn2)cc1,2.0,-0.4,12.0,-0.1,-2.1,10.1*,2.9,4.8
Cc1ccc(C(=O)N2CCN(c3ncnc4c(C)csc34)CC2)cc1,3.2,33.8,-5.3,0.3,-1.3,0.9,.,.
CN(C)c1nc2ccccc2n(C)c1=O,11.4,-1.3,-0.2,-0.2,5.7,1.1,.,.
Cc1cc2cc(CN(CCCO)S(=O)(=O)c3cccc4nsnc34)c(=O)[nH]c2cc1C,.,0.7,13.1,-0.5,1.6,10.2*,-1.9,5.2
O=C(NC1CCCC1)N1CCC(c2nc3ccc(Cl)cc3[nH]2)CC1,.,.,2.8,.,.,0.2,.,.
CC(C)Sc1cc(N2CCCC2)nc(-c2ccccc2)n1,.,1.4,0.8,0.2,-2.0,-7.5,.,.
COc1cccc(C(NC(C)=O)c2nc(-c3ccc4ccccc4c3)cs2)c1 (stereo unspecified),.,-1.5,13.2,0.2,.,11.6*,18.4,11.3*
COC1=C[C@H](C(=O)N[C@H]2CCCC[C@@H]2NC(C)=O)[C@@]2(C)Cc3ccccc3[C@H]2CC1=O,.,.,-6.5,.,.,-2.4,.,.
COC(=O)[C@]12C[C@H](CC(=O)NCc3ccc(C)o3)C(=O)N(Cc3ccccc3)C1=C[C@H](C1CCCC1)O[C@@H]2C,.,.,8.7,.,.,12.3*,10.4,6.6
COC(=O)C[C@H]1CC[C@H]2[C@H](COc3ccc(NC(=O)c4cccs4)cc3C(=O)N2C)O1,.,.,1.5,.,.,-1.6,.,.
OC(c1ccccc1)(c1ccccc1)C1CCN(CCCNc2ccc(C(F)(F)F)cc2)CC1,.,.,16.6,.,.,9.4*,19.5,10.9*
CC1(C)Cc2ccccc2-c2nc(NN)[nH]c(=O)c21,-4.0,-1.5,-219.1,0.0,-1.3,-83.8,.,.
